From article PMC10238757 (Pharmacology Research & Perspectives, 2023)
Where two headings read alike, the source gives them in different places.

How the values were obtained:
[1] = tested on: healthy participants; details: N=6
[2] = tested on: dogs; experiment: Dose ranging and good laboratory practice toxicology studies in dogs; type: in vivo
[3] = tested on: healthy participants; experiment: Safety pooled across study parts; type: in vivo, human
Summary of the method: (§1)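 AEs in healthy participants given oral test compound or placebo, recorded with grade and relation to treatment. Laboratory analyses, clinical parameters and suicidality were also monitored. Observation ran 360 h after dosing. Summaries were descriptive, with no formal statistics; parts 1–2 blinded and placebo-controlled, part 3 open-label.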

[4] = tested on: healthy participants; experiment: Safety and tolerability, relative bioavailability and food effect; type: in vivo, human
Summary of the method: as §1

[5] = tested on: rats; experiment: Dose ranging and good laboratory practice toxicology studies in rats; type: in vivo

`C=C(C)[C@@H]1CC[C@]2(NCCN3CCS(=O)(=O)CC3)CC[C@]3(C)[C@H](CC[C@@H]4[C@@]5(C)CC=C(C6=CC[C@@](COc7ncccc7C#N)(C(=O)O)CC6)C(C)(C)[C@@H]5CC[C@]43C)[C@@H]12` [GSK'937] was tested, and the “Headache, n occurrences (% of cohort)” value ([1]; SAD 80 mg) was 1 (17), the “MDSD, n occurrences (% of cohort)” value ([1]; SAD 80 mg) was 0 and the “Abdominal pain, n occurrences (% of cohort)” value (shortened to “Abdominal pain … (% of cohort)”) ([1]; SAD 320 mg) was 1 (17). The “All-cause AEs Grade 2, n occurrences (% of cohort)” value ([1]; SAD 320 mg) was 1 (17), the “All-cause AEs Grade 3/4, n occurrences (% of cohort)” value ([1]; SAD 320 mg) was 0 and the “All-cause AEs, n occurrences (% of cohort)” value ([1]; SAD 320 mg) was 5 (33). For the same compound, the “Constipation, n occurrences (% of cohort)” value (“Constipation … (% of cohort)” below) ([1]; SAD 320 mg) was 0, the “Diarrhea, n occurrences (% of cohort)” value ([1]; SAD 320 mg) was 1 (17) and the “Drug-related AEs Grade 2, n occurrences (% of cohort)” value ([1]; SAD 320 mg) was 0. For the same compound, the “Drug-related AEs Grade 3/4, n occurrences (% of cohort)” value ([1]; SAD 320 mg) was 0, the “Drug-related AEs, n occurrences (% of cohort)” value ([1]; SAD 320 mg) was 4 (17) and the “Headache, n occurrences (% of cohort)” value ([1]; SAD 320 mg) was 0. The “MDSD, n occurrences (% of cohort)” value ([1]; SAD 320 mg) was 0, the “Abdominal pain … (% of cohort)” value ([1]; SAD 640 mg) was 1 (17) and the “All-cause AEs Grade 2, n occurrences (% of cohort)” value ([1]; SAD 640 mg) was 2 (17). For the same compound, the “All-cause AEs Grade 3/4, n occurrences (% of cohort)” value ([1]; SAD 640 mg) was 0, the “All-cause AEs, n occurrences (% of cohort)” value ([1]; SAD 640 mg) was 8 (67) and the “Constipation … (% of cohort)” value ([1]; SAD 640 mg) was 1 (17). The “Diarrhea, n occurrences (% of cohort)” value ([1]; SAD 640 mg) was 1 (17), the “Drug-related AEs Grade 2, n occurrences (% of cohort)” value ([1]; SAD 640 mg) was 2 (17) and the “Drug-related AEs Grade 3/4, n occurrences (% of cohort)” value ([1]; SAD 640 mg) was 0. For the same compound, the “Drug-related AEs, n occurrences (% of cohort)” value ([1]; SAD 640 mg) was 2 (17), the “Headache, n occurrences (% of cohort)” value ([1]; SAD 640 mg) was 0 and the “MDSD, n occurrences (% of cohort)” value ([1]; SAD 640 mg) was 4 (67). The “Abdominal pain … (% of cohort)” value ([1]; SAD 800 mg) was 0, the “All-cause AEs Grade 2, n occurrences (% of cohort)” value ([1]; SAD 800 mg) was 1 (17) and the “All-cause AEs Grade 3/4, n occurrences (% of cohort)” value ([1]; SAD 800 mg) was 0. For the same compound, the “All-cause AEs, n occurrences (% of cohort)” value ([1]; SAD 800 mg) was 4 (33), the “Constipation … (% of cohort)” value ([1]; SAD 800 mg) was 0 and the “Diarrhea, n occurrences (% of cohort)” value ([1]; SAD 800 mg) was 2 (33). For the same compound, the “Drug-related AEs Grade 2, n occurrences (% of cohort)” value ([1]; SAD 800 mg) was 1 (17), the “Drug-related AEs Grade 3/4, n occurrences (% of cohort)” value ([1]; SAD 800 mg) was 0 and the “Drug-related AEs, n occurrences (% of cohort)” value ([1]; SAD 800 mg) was 2 (33). The “Headache, n occurrences (% of cohort)” value ([1]; SAD 800 mg) was 0, the “MDSD, n occurrences (% of cohort)” value ([1]; SAD 800 mg) was 1 (17) and the “lowest observed adverse effect level” value [2] was 3 mg/kg. The “severity of all AEs in participants receiving GSK'937” value ([3]; all study parts) was “grade 1 or 2”, the “dry skin among AEs attributable to GSK'937” value ([3]; parts 1 and 2, 1/17) was 6% and the “headache among AEs attributable to GSK'937” value ([3]; parts 1 and 2, 2/17) was 12%. The “Gastrointestinal disorders among GSK'937 recipients” value ([3]; parts 1 and 2, 13/64) was 20%, the “GI disorders among AEs attributable to GSK'937” value ([3]; parts 1 and 2, 14/17) was 82% and the “Abdominal pain … (% of cohort)” value ([4]; 100 mg PiB fed, N=15) was 0. For the same compound, the “All-cause AEs Grade 2, n occurrences (% of cohort)” value ([4]; 100 mg PiB fed, N=15) was 0, the “All-cause AEs Grade 3/4, n occurrences (% of cohort)” value ([4]; 100 mg PiB fed, N=15) was 0 and the “All-cause AEs, n occurrences (% of cohort)” value ([4]; 100 mg PiB fed, N=15) was 2 (13). For the same compound, the “Constipation … (% of cohort)” value ([4]; 100 mg PiB fed, N=15) was 0, the “Diarrhea, n occurrences (% of cohort)” value ([4]; 100 mg PiB fed, N=15) was 0 and the “Drug-related AEs Grade 2, n occurrences (% of cohort)” value ([4]; 100 mg PiB fed, N=15) was 0. The “Drug-related AEs Grade 3/4, n occurrences (% of cohort)” value ([4]; 100 mg PiB fed, N=15) was 0, the “Drug-related AEs, n occurrences (% of cohort)” value ([4]; 100 mg PiB fed, N=15) was 0 and the “Headache, n occurrences (% of cohort)” value ([4]; 100 mg PiB fed, N=15) was 0. For the same compound, the “MDSD, n occurrences (% of cohort)” value ([4]; 100 mg PiB fed, N=15) was 0, the “Abdominal pain … (% of cohort)” value ([4]; 100 mg tablet fasted, N=15) was 0 and the “All-cause AEs Grade 2, n occurrences (% of cohort)” value ([4]; 100 mg tablet fasted, N=15) was 2 (13). For the same compound, the “All-cause AEs Grade 3/4, n occurrences (% of cohort)” value ([4]; 100 mg tablet fasted, N=15) was 0, the “All-cause AEs, n occurrences (% of cohort)” value ([4]; 100 mg tablet fasted, N=15) was 7 (40) and the “Constipation … (% of cohort)” value ([4]; 100 mg tablet fasted, N=15) was 0. The “Diarrhea, n occurrences (% of cohort)” value ([4]; 100 mg tablet fasted, N=15) was 0, the “Drug-related AEs Grade 2, n occurrences (% of cohort)” value ([4]; 100 mg tablet fasted, N=15) was 0 and the “Drug-related AEs Grade 3/4, n occurrences (% of cohort)” value ([4]; 100 mg tablet fasted, N=15) was 0. For the same compound, the “Drug-related AEs, n occurrences (% of cohort)” value ([4]; 100 mg tablet fasted, N=15) was 0, the “Headache, n occurrences (% of cohort)” value ([4]; 100 mg tablet fasted, N=15) was 2 (13) and the “MDSD, n occurrences (% of cohort)” value ([4]; 100 mg tablet fasted, N=15) was 0. For the same compound, the “Abdominal pain … (% of cohort)” value ([4]; 100 mg tablet fed, N=17) was 0, the “All-cause AEs Grade 2, n occurrences (% of cohort)” value ([4]; 100 mg tablet fed, N=17) was 3 (12) and the “All-cause AEs Grade 3/4, n occurrences (% of cohort)” value ([4]; 100 mg tablet fed, N=17) was 0. For the same compound, the “All-cause AEs, n occurrences (% of cohort)” value ([4]; 100 mg tablet fed, N=17) was 7 (24), the “Constipation … (% of cohort)” value ([4]; 100 mg tablet fed, N=17) was 0 and the “Diarrhea, n occurrences (% of cohort)” value ([4]; 100 mg tablet fed, N=17) was 0. For the same compound, the “Drug-related AEs Grade 2, n occurrences (% of cohort)” value ([4]; 100 mg tablet fed, N=17) was 0, the “Drug-related AEs Grade 3/4, n occurrences (% of cohort)” value ([4]; 100 mg tablet fed, N=17) was 0 and the “Drug-related AEs, n occurrences (% of cohort)” value ([4]; 100 mg tablet fed, N=17) was 0. The “Headache, n occurrences (% of cohort)” value ([4]; 100 mg tablet fed, N=17) was 2 (12), the “MDSD, n occurrences (% of cohort)” value ([4]; 100 mg tablet fed, N=17) was 0 and the “AEs considered drug- or treatment-related” value ([4]; part 3) was “None”. The “changes in laboratory analyses, clinical parameters, or suicidality” value ([4]; part 3) was “No significant changes”, the “deaths or SAEs” value ([4]; part 3) was “No deaths or SAEs occurred” and the “participants reporting AEs, n of 17” value ([4]; part 3 (41%)) was 7. For the same compound, the “no observed adverse effect level” value [5] was 10 mg/kg/day.
